Data: ChEMBL document CHEMBL1148734, “Structure-activity relationships of phenyl-furanyl-rhodanines as inhibitors of RNA polymerase with antibacterial activity on biofilms” (J Med Chem, 2007)
Values after ≈ are worked out from the molar mass of the structure shown. Active and inactive are the calls of the source. The calls are words filed in the database; no cut-off is given here.

Tested on: not listed separately
Assay: Inhibition of Escherichia coli RNA polymerase sigma-70 factor
Details: not given

SMILES	IC50 [µM]
O=C(O)c1ccc(/C=C2\SC(=S)N(Cc3ccco3)C2=O)cc1	87

Tested on: Staphylococcus epidermidis
Assay: Antibacterial activity against Staphylococcus epidermidis CIP 105777
Format: functional
Details: not given

SMILES	MIC [mg/L]
C=CCN1C(=O)/C(=C/c2ccc(-c3cccc(C(=O)O)c3)o2)SC1=S	3.13 (≈ 8.43 µM)
C=CCN1C(=O)/C(=C/c2ccc(-c3ccc(C(=O)O)c(Cl)c3)o2)SC1=S	6.25 (≈ 15.4 µM)
C=CCN1C(=O)/C(=C/c2cc(C)n(-c3cccc(C(=O)O)c3)c2C)SC1=S	25 (≈ 62.7 µM)
O=C(O)c1ccc(/C=C2\SC(=S)N(Cc3ccco3)C2=O)cc1	≥ 100
C=CCN1C(=O)/C(=C/c2ccc(-c3ccc(CCC(=O)O)cc3)o2)SC1=S	25 (≈ 62.6 µM)
C=CCN1C(=O)/C(=C/c2ccc(-c3ccc(C(=O)O)cc3)o2)SC1=S	3.13 (≈ 8.43 µM)

Tested on: Escherichia coli
Assay: Antibacterial activity against Escherichia coli tolC CGSC 5633
Format: functional
Details: not given

SMILES	MIC [mg/L]
C=CCN1C(=O)/C(=C/c2ccc(-c3cccc(C(=O)O)c3)o2)SC1=S	6.25 (≈ 16.8 µM)
C=CCN1C(=O)/C(=C/c2ccc(-c3ccc(C(=O)O)c(Cl)c3)o2)SC1=S	25 (≈ 61.6 µM)
C=CCN1C(=O)/C(=C/c2cc(C)n(-c3cccc(C(=O)O)c3)c2C)SC1=S	50 (≈ 125 µM)
O=C(O)c1ccc(/C=C2\SC(=S)N(Cc3ccco3)C2=O)cc1	≥ 100
C=CCN1C(=O)/C(=C/c2ccc(-c3ccc(CCC(=O)O)cc3)o2)SC1=S	12.5 (≈ 31.3 µM)
C=CCN1C(=O)/C(=C/c2ccc(-c3ccc(C(=O)O)cc3)o2)SC1=S	12.5 (≈ 33.7 µM)

Tested on: Staphylococcus aureus
Assay: Antibacterial activity against Staphylococcus aureus CIP 76.25
Format: functional
Details: not given

SMILES	MIC [mg/L]
C=CCN1C(=O)/C(=C/c2ccc(-c3cccc(C(=O)O)c3)o2)SC1=S	12.5 (≈ 33.7 µM)
C=CCN1C(=O)/C(=C/c2ccc(-c3ccc(C(=O)O)c(Cl)c3)o2)SC1=S	50 (≈ 123 µM)
C=CCN1C(=O)/C(=C/c2cc(C)n(-c3cccc(C(=O)O)c3)c2C)SC1=S	50 (≈ 125 µM)
C=CCN1C(=O)/C(=C/c2ccc(-c3ccc(CCC(=O)O)cc3)o2)SC1=S	25 (≈ 62.6 µM)
C=CCN1C(=O)/C(=C/c2ccc(-c3ccc(C(=O)O)cc3)o2)SC1=S	≥ 100

Tested on: Escherichia coli
Assay: Inhibition of RNA polymerase sigma-70 transcription in Escherichia coli at 10 uM
Format: functional
Details: not given

SMILES	inhibition at 10 µM [%]
C=CCN1C(=O)/C(=C/c2ccc(-c3cccc(C(=O)O)c3)o2)SC1=S	97
C=CCN1C(=O)/C(=C/c2ccc(-c3ccc(C(=O)O)c(Cl)c3)o2)SC1=S	100
C=CCN1C(=O)/C(=C/c2cc(C)n(-c3cccc(C(=O)O)c3)c2C)SC1=S	100
O=C(O)c1ccc(/C=C2\SC(=S)N(Cc3ccco3)C2=O)cc1	5
C=CCN1C(=O)/C(=C/c2ccc(-c3ccc(CCC(=O)O)cc3)o2)SC1=S	68
C=CCN1C(=O)/C(=C/c2ccc(-c3ccc(C(=O)O)cc3)o2)SC1=S	98

Tested on: CHO
Assay: Cytotoxicity against CHO cells
Format: cell-based, Cricetulus griseus
Details: chinese hamster
Procedure, shortened: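 CHO cells grown in RPMI with 5% fetal calf serum, then exposed to compounds 24 h at 37 °C without serum. MTT added at 300 µg/mL final, 3 h at 37 °C dark; acidified isopropanol added, 1 h at room temperature; OD at 595 nm.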

SMILES	Activity
C=CCN1C(=O)/C(=C/c2ccc(-c3cccc(C(=O)O)c3)o2)SC1=S	>= 100 ug ml-1
C=CCN1C(=O)/C(=C/c2ccc(-c3ccc(C(=O)O)c(Cl)c3)o2)SC1=S	>= 100 ug ml-1
C=CCN1C(=O)/C(=C/c2cc(C)n(-c3cccc(C(=O)O)c3)c2C)SC1=S	>= 100 ug ml-1
C=CCN1C(=O)/C(=C/c2ccc(-c3ccc(CCC(=O)O)cc3)o2)SC1=S	>= 100 ug ml-1
C=CCN1C(=O)/C(=C/c2ccc(-c3ccc(C(=O)O)cc3)o2)SC1=S	>= 100 ug ml-1

Tested on: Staphylococcus aureus
Assay: Antibacterial activity against multidrug resistant Staphylococcus aureus 49589
Format: functional
Details: not given
Procedure, shortened: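 Broth microdilution MIC following CLSI. Compounds were predissolved in DMSO and tested as serial 2-fold dilutions at final 100 to 0.4 µg/mL. Inoculum was 5 × 10⁵ CFU/mL, and plates were read after 18 h at 37 °C.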

SMILES	MIC [mg/L]
C=CCN1C(=O)/C(=C/c2ccc(-c3cccc(C(=O)O)c3)o2)SC1=S	25 (≈ 67.3 µM)
C=CCN1C(=O)/C(=C/c2ccc(-c3ccc(C(=O)O)c(Cl)c3)o2)SC1=S	50 (≈ 123 µM)
C=CCN1C(=O)/C(=C/c2cc(C)n(-c3cccc(C(=O)O)c3)c2C)SC1=S	25 (≈ 62.7 µM)
C=CCN1C(=O)/C(=C/c2ccc(-c3ccc(CCC(=O)O)cc3)o2)SC1=S	25 (≈ 62.6 µM)
C=CCN1C(=O)/C(=C/c2ccc(-c3ccc(C(=O)O)cc3)o2)SC1=S	≥ 100

Tested on: Staphylococcus epidermidis
Assay: Antibacterial activity against Staphylococcus epidermidis RP62A
Format: functional
Details: not given

SMILES	MIC [mg/L]
C=CCN1C(=O)/C(=C/c2ccc(-c3cccc(C(=O)O)c3)o2)SC1=S	12.5 (≈ 33.7 µM)
C=CCN1C(=O)/C(=C/c2ccc(-c3ccc(C(=O)O)c(Cl)c3)o2)SC1=S	6.25 (≈ 15.4 µM)
C=CCN1C(=O)/C(=C/c2cc(C)n(-c3cccc(C(=O)O)c3)c2C)SC1=S	25 (≈ 62.7 µM)
C=CCN1C(=O)/C(=C/c2ccc(-c3ccc(CCC(=O)O)cc3)o2)SC1=S	25 (≈ 62.6 µM)
C=CCN1C(=O)/C(=C/c2ccc(-c3ccc(C(=O)O)cc3)o2)SC1=S	3.13 (≈ 8.43 µM)

Tested on: Staphylococcus epidermidis
Assay: Antibacterial activity against Staphylococcus epidermidis 40004
Format: functional
Details: not given

SMILES	MIC [mg/L]
C=CCN1C(=O)/C(=C/c2ccc(-c3cccc(C(=O)O)c3)o2)SC1=S	25 (≈ 67.3 µM)
C=CCN1C(=O)/C(=C/c2ccc(-c3ccc(C(=O)O)c(Cl)c3)o2)SC1=S	6.25 (≈ 15.4 µM)
C=CCN1C(=O)/C(=C/c2cc(C)n(-c3cccc(C(=O)O)c3)c2C)SC1=S	50 (≈ 125 µM)
C=CCN1C(=O)/C(=C/c2ccc(-c3ccc(CCC(=O)O)cc3)o2)SC1=S	25 (≈ 62.6 µM)
C=CCN1C(=O)/C(=C/c2ccc(-c3ccc(C(=O)O)cc3)o2)SC1=S	6.25 (≈ 16.8 µM)

Tested on: Staphylococcus epidermidis
Assay: Antibacterial activity against Staphylococcus epidermidis 48155
Format: functional
Details: not given

SMILES	MIC [mg/L]
C=CCN1C(=O)/C(=C/c2ccc(-c3cccc(C(=O)O)c3)o2)SC1=S	25 (≈ 67.3 µM)
C=CCN1C(=O)/C(=C/c2ccc(-c3ccc(C(=O)O)c(Cl)c3)o2)SC1=S	12.5 (≈ 30.8 µM)
C=CCN1C(=O)/C(=C/c2cc(C)n(-c3cccc(C(=O)O)c3)c2C)SC1=S	25 (≈ 62.7 µM)
C=CCN1C(=O)/C(=C/c2ccc(-c3ccc(CCC(=O)O)cc3)o2)SC1=S	12.5 (≈ 31.3 µM)
C=CCN1C(=O)/C(=C/c2ccc(-c3ccc(C(=O)O)cc3)o2)SC1=S	3.13 (≈ 8.43 µM)

Tested on: Streptococcus pneumoniae
Assay: Antibacterial activity against Streptococcus pneumoniae CIP 103566
Format: functional
Details: not given

SMILES	MIC [mg/L]
C=CCN1C(=O)/C(=C/c2ccc(-c3cccc(C(=O)O)c3)o2)SC1=S	50 (≈ 135 µM)
C=CCN1C(=O)/C(=C/c2ccc(-c3ccc(C(=O)O)c(Cl)c3)o2)SC1=S	12.5 (≈ 30.8 µM)
C=CCN1C(=O)/C(=C/c2cc(C)n(-c3cccc(C(=O)O)c3)c2C)SC1=S	25 (≈ 62.7 µM)
C=CCN1C(=O)/C(=C/c2ccc(-c3ccc(CCC(=O)O)cc3)o2)SC1=S	≥ 100
C=CCN1C(=O)/C(=C/c2ccc(-c3ccc(C(=O)O)cc3)o2)SC1=S	≥ 100

Tested on: Clostridioides difficile
Assay: Antibacterial activity against Clostridium difficile DSM 1296
Format: functional
Details: not given

SMILES	MIC [mg/L]
C=CCN1C(=O)/C(=C/c2ccc(-c3cccc(C(=O)O)c3)o2)SC1=S	12.5 (≈ 33.7 µM)
C=CCN1C(=O)/C(=C/c2ccc(-c3ccc(C(=O)O)c(Cl)c3)o2)SC1=S	12.5 (≈ 30.8 µM)
C=CCN1C(=O)/C(=C/c2cc(C)n(-c3cccc(C(=O)O)c3)c2C)SC1=S	6.25 (≈ 15.7 µM)
C=CCN1C(=O)/C(=C/c2ccc(-c3ccc(CCC(=O)O)cc3)o2)SC1=S	50 (≈ 125 µM)
C=CCN1C(=O)/C(=C/c2ccc(-c3ccc(C(=O)O)cc3)o2)SC1=S	≥ 100

Tested on: Bacillus anthracis
Assay: Antibacterial activity against Bacillus anthracis 9131
Format: functional
Details: not given

SMILES	MIC [mg/L]
C=CCN1C(=O)/C(=C/c2ccc(-c3cccc(C(=O)O)c3)o2)SC1=S	6.25 (≈ 16.8 µM)
C=CCN1C(=O)/C(=C/c2ccc(-c3ccc(C(=O)O)c(Cl)c3)o2)SC1=S	3.13 (≈ 7.71 µM)
C=CCN1C(=O)/C(=C/c2cc(C)n(-c3cccc(C(=O)O)c3)c2C)SC1=S	6.25 (≈ 15.7 µM)
C=CCN1C(=O)/C(=C/c2ccc(-c3ccc(CCC(=O)O)cc3)o2)SC1=S	12.5 (≈ 31.3 µM)
C=CCN1C(=O)/C(=C/c2ccc(-c3ccc(C(=O)O)cc3)o2)SC1=S	3.13 (≈ 8.43 µM)

Tested on: Staphylococcus epidermidis
Assay: Antibacterial activity against Staphylococcus epidermidis RP62A biofilms assessed as bacterial count per well at 8 times MIC after 24 hrs
Format: functional
Details: not given
Procedure, shortened: (§1)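 Biofilms from 10⁷ CFU/mL inoculum in MHB grown 24 h at 37 °C, rinsed, then exposed 24 h at 37 °C without shaking in MHB to compound at 8× MIC. Washed, DMSO-lysed, ATP bioluminescence read (luciferase/D-luciferin buffer, pH 7.25). Strain-specific luminescence-to-Log₁₀ CFU/well equations used; triplicate.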

SMILES	log10CFU/ml
C=CCN1C(=O)/C(=C/c2cc(C)n(-c3cccc(C(=O)O)c3)c2C)SC1=S	2.8

Tested on: Staphylococcus epidermidis
Assay: Antibacterial activity against Staphylococcus epidermidis 40004 biofilms assessed as bacterial count per well at 8 times MIC after 24 hrs
Format: functional
Details: not given
Procedure, shortened: as §1

SMILES	log10CFU/ml
C=CCN1C(=O)/C(=C/c2cc(C)n(-c3cccc(C(=O)O)c3)c2C)SC1=S	2.3

Tested on: Staphylococcus epidermidis
Assay: Antibacterial activity against Staphylococcus epidermidis 48155 biofilms assessed as bacterial count per well at 8 times MIC after 24 hrs
Format: functional
Details: not given
Procedure, shortened: as §1

SMILES	log10CFU/ml
C=CCN1C(=O)/C(=C/c2cc(C)n(-c3cccc(C(=O)O)c3)c2C)SC1=S	1.8

Biological target: Albumin (Homo sapiens, UniProt P02768)
Assay: Binding affinity to HSA by SPR method
Format: ADME
Details: isolated protein
Procedure, shortened: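 SPR at 25 °C; HSA amine-coupled on CM5 chip (9000–11 000 RU). Compounds at 50 µM in PBS with 5% DMSO, 30 µL/min, duplicate 60 s injections over HSA and reference surfaces. Double referencing with buffer blanks; DMSO bulk correction from calibration curve (4.5–5.8% DMSO).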

Sequence of Albumin (P02768 whole entry): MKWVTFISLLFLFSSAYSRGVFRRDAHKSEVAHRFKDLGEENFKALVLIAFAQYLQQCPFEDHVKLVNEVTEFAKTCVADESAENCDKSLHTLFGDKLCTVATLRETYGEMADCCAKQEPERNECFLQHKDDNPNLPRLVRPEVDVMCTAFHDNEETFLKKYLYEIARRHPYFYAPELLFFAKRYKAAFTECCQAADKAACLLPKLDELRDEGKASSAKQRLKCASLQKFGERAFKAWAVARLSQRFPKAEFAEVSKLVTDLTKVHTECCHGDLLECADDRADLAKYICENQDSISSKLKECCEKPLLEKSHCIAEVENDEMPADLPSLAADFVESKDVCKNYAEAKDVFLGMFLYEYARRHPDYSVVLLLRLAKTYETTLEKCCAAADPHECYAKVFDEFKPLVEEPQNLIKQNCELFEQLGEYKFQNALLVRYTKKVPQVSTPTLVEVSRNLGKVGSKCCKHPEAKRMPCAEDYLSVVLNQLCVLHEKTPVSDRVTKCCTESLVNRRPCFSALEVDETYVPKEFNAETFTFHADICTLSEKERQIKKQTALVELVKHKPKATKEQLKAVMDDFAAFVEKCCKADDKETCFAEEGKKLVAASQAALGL

SMILES	Activity
C=CCN1C(=O)/C(=C/c2ccc(-c3cccc(C(=O)O)c3)o2)SC1=S	Active
C=CCN1C(=O)/C(=C/c2ccc(-c3ccc(C(=O)O)c(Cl)c3)o2)SC1=S	Active
C=CCN1C(=O)/C(=C/c2ccc(-c3ccc(CCC(=O)O)cc3)o2)SC1=S	Active
C=CCN1C(=O)/C(=C/c2ccc(-c3ccc(C(=O)O)cc3)o2)SC1=S	Active

Tested on: Escherichia coli
Assay: Antibacterial activity against Escherichia coli tolC CGSC 5633 in presence of 1% HSA
Format: functional, organism-based
Details: not given

SMILES	Activity
C=CCN1C(=O)/C(=C/c2ccc(-c3cccc(C(=O)O)c3)o2)SC1=S	inactive
C=CCN1C(=O)/C(=C/c2ccc(-c3ccc(C(=O)O)c(Cl)c3)o2)SC1=S	inactive
C=CCN1C(=O)/C(=C/c2ccc(-c3ccc(CCC(=O)O)cc3)o2)SC1=S	inactive
C=CCN1C(=O)/C(=C/c2ccc(-c3ccc(C(=O)O)cc3)o2)SC1=S	inactive
